One block for each molecule: values may come before it. Activity calls are given as the source filed them. The rule behind the calls is not given here.
Columns and labels:
Format in all cases: cell-based
[1] = target: T1, Retinoic acid receptor RXR-alpha (Homo sapiens) (UniProt P19793); assay: Agonist activity at Gal4-LBD fused RXRalpha (unknown origin) expressed in HEK293T cells at 0.1 to 3 uM after 14 to 16 hrs in presence of RXR antagonist HX531 by dual-Glo luciferase reporter gene assay
T1 sequence (whole entry): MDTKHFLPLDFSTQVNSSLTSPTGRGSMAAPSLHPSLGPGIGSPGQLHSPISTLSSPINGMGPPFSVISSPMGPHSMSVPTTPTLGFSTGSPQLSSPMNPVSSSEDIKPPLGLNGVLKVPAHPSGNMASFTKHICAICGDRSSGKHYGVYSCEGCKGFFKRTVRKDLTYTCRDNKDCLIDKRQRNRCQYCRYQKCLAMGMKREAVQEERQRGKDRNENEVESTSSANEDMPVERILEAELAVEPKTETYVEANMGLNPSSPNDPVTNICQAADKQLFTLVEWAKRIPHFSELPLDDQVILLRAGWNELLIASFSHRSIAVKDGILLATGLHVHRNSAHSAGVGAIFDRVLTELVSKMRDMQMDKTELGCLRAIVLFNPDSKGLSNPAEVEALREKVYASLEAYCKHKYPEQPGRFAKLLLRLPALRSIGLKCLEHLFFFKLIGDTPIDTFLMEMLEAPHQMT

[2] = target: T2, Retinoic acid receptor RXR-beta (Homo sapiens) (UniProt P28702); assay: Agonist activity at Gal4-LBD fused RXRbeta (unknown origin) expressed in HEK293T cells at 0.1 to 3 uM after 14 to 16 hrs in presence of RXR antagonist HX531 by dual-Glo luciferase reporter gene assay
T2 sequence (whole entry): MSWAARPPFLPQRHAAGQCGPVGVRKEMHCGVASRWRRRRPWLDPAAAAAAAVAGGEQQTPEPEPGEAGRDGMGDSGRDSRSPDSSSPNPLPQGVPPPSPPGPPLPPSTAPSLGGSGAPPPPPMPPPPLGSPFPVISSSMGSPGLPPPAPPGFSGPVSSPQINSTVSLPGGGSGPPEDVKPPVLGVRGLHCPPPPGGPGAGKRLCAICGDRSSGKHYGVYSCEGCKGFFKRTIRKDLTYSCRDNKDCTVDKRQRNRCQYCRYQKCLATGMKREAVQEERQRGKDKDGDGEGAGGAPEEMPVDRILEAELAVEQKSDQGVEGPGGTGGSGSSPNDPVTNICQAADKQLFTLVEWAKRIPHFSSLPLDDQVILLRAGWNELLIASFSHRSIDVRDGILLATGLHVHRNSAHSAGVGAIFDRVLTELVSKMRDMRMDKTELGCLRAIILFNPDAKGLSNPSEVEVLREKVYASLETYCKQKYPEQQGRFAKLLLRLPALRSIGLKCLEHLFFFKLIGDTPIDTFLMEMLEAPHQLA

Homo sapiens [3] = species: Homo sapiens; assay: Agonist activity at full-length human PPARgamma/RXR expressed in HEK293T cells at 10 uM after 14 to 16 hrs by dual-glo luciferase reporter gene assay relative to untreated control
In short: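 RXR:PPARγ heterodimer reporter assay in HEK293T cells with test compound alone. Mean relative activation is taken versus 0.1% DMSO, from three independent experiments each run in duplicate.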

Homo sapiens [4] = species: Homo sapiens; assay: Agonist activity at full-length human PPARgamma/RXR expressed in HEK293T cells at 10 uM after 14 to 16 hrs in presence of 1 uM rosiglitazone by dual-glo luciferase reporter gene assay relative to rosiglitazone
In short: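 RXR:PPARγ heterodimer reporter assay run with reference PPARγ agonist rosiglitazone (1 μM) co-applied. Read-out is mean relative synergistic activation, from three independent experiments each run in duplicate.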

[5] = target: T3, Peroxisome proliferator-activated receptor gamma (Homo sapiens) (UniProt P37231); assay: Agonist activity at Gal4-LBD fused PPARgamma (unknown origin) expressed in HEK293T cells at 20 uM after 14 to 16 hrs by dual-Glo luciferase assay
T3 sequence (whole entry): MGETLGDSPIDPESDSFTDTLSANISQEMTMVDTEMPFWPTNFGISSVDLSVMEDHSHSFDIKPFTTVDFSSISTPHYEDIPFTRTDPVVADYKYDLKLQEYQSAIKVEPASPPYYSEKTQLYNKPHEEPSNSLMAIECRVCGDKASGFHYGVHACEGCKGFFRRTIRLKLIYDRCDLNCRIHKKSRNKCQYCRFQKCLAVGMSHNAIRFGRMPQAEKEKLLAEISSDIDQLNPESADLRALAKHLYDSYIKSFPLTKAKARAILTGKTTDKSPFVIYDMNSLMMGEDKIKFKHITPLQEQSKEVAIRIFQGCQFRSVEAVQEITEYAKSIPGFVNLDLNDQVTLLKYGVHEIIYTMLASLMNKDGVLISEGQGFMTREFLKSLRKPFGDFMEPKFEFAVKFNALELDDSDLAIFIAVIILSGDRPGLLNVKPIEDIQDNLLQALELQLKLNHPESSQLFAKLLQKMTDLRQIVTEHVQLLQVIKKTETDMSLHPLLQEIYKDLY
In short: (§1)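 Gal4-hybrid reporter gene selectivity panel of related nuclear receptors (PPARα/β/γ, RARα/β/γ) in HEK293T cells. Activity is read as mean fold activation versus 0.1% DMSO vehicle, n ≥ 2.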

[6] = target: T4, Peroxisome proliferator-activated receptor alpha (Homo sapiens) (UniProt Q07869); assay: Agonist activity at Gal4-LBD fused PPARalpha (unknown origin) expressed in HEK293T cells at 20 uM after 14 to 16 hrs by dual-Glo luciferase assay; in short: as §1
T4 sequence (whole entry): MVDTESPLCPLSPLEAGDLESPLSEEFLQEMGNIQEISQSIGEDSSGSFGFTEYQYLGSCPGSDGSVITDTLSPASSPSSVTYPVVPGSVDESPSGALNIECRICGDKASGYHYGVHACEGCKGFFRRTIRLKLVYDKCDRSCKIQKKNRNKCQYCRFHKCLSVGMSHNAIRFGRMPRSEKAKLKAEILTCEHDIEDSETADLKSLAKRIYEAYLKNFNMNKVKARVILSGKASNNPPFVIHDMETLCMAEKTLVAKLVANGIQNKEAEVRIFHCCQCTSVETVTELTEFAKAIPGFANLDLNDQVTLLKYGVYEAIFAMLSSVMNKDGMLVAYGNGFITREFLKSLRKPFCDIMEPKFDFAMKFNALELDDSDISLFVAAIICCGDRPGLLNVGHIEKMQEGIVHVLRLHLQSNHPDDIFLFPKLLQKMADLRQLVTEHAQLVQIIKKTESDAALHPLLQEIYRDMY

[7] = target: T1, Retinoic acid receptor RXR-alpha (Homo sapiens); assay: Agonist activity at Gal4-LBD fused RXRalpha (unknown origin) expressed in HEK293T cells assessed as fold activation at 10 uM after 14 to 16 hrs by dual-Glo luciferase assay relative to untreated control
In short: (§2)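 Gal4-hybrid RXRα/β/γ reporter gene assays in HEK293T cells. Fold activation is the maximal fold activation versus 0.1% DMSO.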

[8] = target: T2, Retinoic acid receptor RXR-beta (Homo sapiens); assay: Agonist activity at Gal4-LBD fused RXRbeta (unknown origin) expressed in HEK293T cells assessed as fold activation at 10 uM after 14 to 16 hrs by dual-Glo luciferase assay relative to untreated control; in short: as §2

Activity [1]: inactive
Activity [2]: inactive
Compound: Cc1cc(-c2cc(C(F)(F)F)cc(C(F)(F)F)c2)ccc1CC(=O)O
Activity (Homo sapiens [3]): 139%
Activity (Homo sapiens [4]): 84%

Activity [5]: Active
Activity [6]: Active
Compound: Cc1cc(-c2ccc(C(=O)O)cc2)cc(C(C)(C)C)c1

fold change (FC) [7]: 3
fold change (FC) [8]: 31
Compound: Cc1cc(-c2cc(C(C)(C)C)cc(C(C)(C)C)c2)ccc1C(=O)O

Source: ChEMBL document CHEMBL4304816, “A Novel Biphenyl-based Chemotype of Retinoid X Receptor Ligands Enables Subtype and Heterodimer Preferences” (ACS Med Chem Lett, 2019)
